Measured values published in ChEMBL document CHEMBL5053555, “Design, Synthesis, and Evaluation of Potent, Selective, and Bioavailable AKT Kinase Degraders” (J Med Chem, 2021).
The source made the active and inactive calls. The calls are words filed in the database; no cut-off is given here.

Columns and labels:
[1] = biological target: T1, von Hippel-Lindau disease tumor suppressor/AKT (Homo sapiens) (UniProt P31751+Q9Y243+P31749+P40337); assay: Protac activity at VHL/AKT in human BT-474 cells assessed as reduction in phosphorylated AKT level at 5 to 10 uM after 24 hrs by Western blot analysis; format: cell-based; details: dose 5-10 µM
Summary of the method: (§1)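 BT474 cells were treated 24 h with compound and lysed in IP lysis buffer (Tris pH 7.5, Triton X-100, phosphatase and protease inhibitors). Lysates were normalised by BCA and run on 4–12% Bis–Tris gels with PVDF wet transfer. Blots were probed for total AKT, P-AKT S473, P-PRAS40 T246 and P-S6 S240/244, with β-actin loading control and HRP chemiluminescence.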

[2] = biological target: T1, von Hippel-Lindau disease tumor suppressor/AKT (Homo sapiens); assay: Protac activity at VHL/AKT in human BT-474 cells assessed as reduction in total AKT level at 5 to 10 uM after 24 hrs by Western blot analysis; format: cell-based; details: dose 5-10 µM; summary of the method: as §1
MDA-MB-468 [3] = assay: Antiproliferative activity against human MDA-MB-468 cells assessed as growth inhibition incubated for 5 days by IncuCyte live-cell imaging analysis; format: functional; details: MDA-MB-468, 120 h, time 5 day
Mus musculus = assay: Toxicity in Swiss albino mouse assessed as tolerability at 50 mg/kg, ip measured upto 8 hrs by LC-MS/MS method; format: organism-based; details: in vivo
PC-3 = assay: Antiproliferative activity against human PC-3 cells assessed as growth inhibition incubated for 5 days by IncuCyte live-cell imaging analysis; format: functional; details: PC-3, 120 h, time 5 day
MDA-MB-468 [4] = assay: Induction of apoptosis in human MDA-MB-468 cells at 2.5 uM measured upto 120 hrs by IncuCyte live-cell automated imaging analysis; format: functional
Summary of the method: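 MDA-MB-468 cells (1–3 × 10³/well, triplicate wells) grown with compound in DMEM/10% FBS at 37 °C, 5% CO₂. DRAQ7 at 1.5 μM was added to the medium, and apoptotic red-fluorescent counts were imaged on an IncuCyte over 5 days.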

in vivo [5] = details: Swiss albino, mouse, ip, 50 mg/kg
BT-474 = assay: Antiproliferative activity against human BT-474 cells assessed as growth inhibition incubated for 5 days by IncuCyte live-cell imaging analysis; format: functional; details: BT-474, 120 h, time 5 day
in vivo [6] = details: Swiss albino, mouse, ip, 50 mg/kg; remark: listed apart in the source
[7] = biological target: T2, Protein cereblon/AKT (Homo sapiens) (UniProt P31751+Q9Y243+P31749+Q96SW2); assay: Protac activity at CRBN/AKT in human PC-3 cells assessed as reduction in total AKT level at 1 uM after 24 hrs by Western blot analysis; format: cell-based
Summary of the method: (§2)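 PC3 cells were exposed to compound at 1 μM for 24 h, with GSK690693 as reference inhibitor. Lysates were immunoblotted for total AKT, P-AKT S473, P-PRAS40 T246 and P-S6 S240/244, with β-actin as loading control. Detection was by HRP chemiluminescence on film.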

[8] = biological target: T2, Protein cereblon/AKT (Homo sapiens); assay: Protac activity at CRBN/AKT in human PC-3 cells assessed as reduction in phosphorylated AKT level at 1 uM after 24 hrs by Western blot analysis; format: cell-based; summary of the method: as §2
[9] = biological target: T1, von Hippel-Lindau disease tumor suppressor/AKT (Homo sapiens); assay: Protac activity at VHL/AKT in human PC-3 cells assessed as reduction in phosphorylated AKT level at 1 uM after 24 hrs by Western blot analysis; format: cell-based; summary of the method: as §2
[10] = biological target: T1, von Hippel-Lindau disease tumor suppressor/AKT (Homo sapiens); assay: Protac activity at VHL/AKT in human PC-3 cells assessed as reduction in total AKT level at 1 uM after 24 hrs by Western blot analysis; format: cell-based; summary of the method: as §2
[11] = biological target: T1, von Hippel-Lindau disease tumor suppressor/AKT (Homo sapiens); assay: Protac activity at VHL/AKT in human BT-474 cells assessed as reduction in total AKT level after 24 hrs by Western blot analysis; format: cell-based; details: dose 1-10 µM; summary of the method: as §1
[12] = biological target: T2, Protein cereblon/AKT (Homo sapiens); assay: Protac activity at CRBN/AKT in human PC-3 cells assessed as reduction in PRAS40 phosphorylation at 1 uM after 24 hrs by Western blot analysis; format: cell-based; summary of the method: as §2
[13] = biological target: T2, Protein cereblon/AKT (Homo sapiens); assay: Protac activity at CRBN/AKT in human PC-3 cells assessed as reduction in S6 phosphorylation at 1 uM after 24 hrs by Western blot analysis; format: cell-based; summary of the method: as §2

Cc1ncsc1-c1ccc(CNC(=O)[C@@H]2C[C@@H](O)CN2C(=O)[C@@H](NC(=O)COCCNC(=O)CCNC[C@@H](C(=O)N2CCN(c3ncnc4c3[C@H](C)C[C@H]4O)CC2)c2ccc(Cl)cc2)C(C)(C)C)cc1
Activity [1]: Active | Activity [2]: Active

Cc1ncsc1-c1ccc([C@H](C)NC(=O)[C@@H]2C[C@@H](O)CN2C(=O)[C@@H](NC(=O)CCCCCCCCCCC(=O)NCCNC[C@@H](C(=O)N2CCN(c3ncnc4c3[C@H](C)C[C@H]4O)CC2)c2ccc(Cl)cc2)C(C)(C)C)cc1
GI50 (MDA-MB-468 [3]): 3.8 µM | Activity (Mus musculus): Non-Toxic | GI50 (PC-3): 9.2 µM | Activity (MDA-MB-468 [4]): < 3% | Cmax at 8 h (in vivo [5]): 3 µM | GI50 (BT-474): 1.3 µM | Cmax at 2 h (in vivo [6]): 3.5 µM

CCn1c(-c2nonc2N)nc2c(C#CC(C)(C)O)ncc(OCCCNCCCC(=O)NCCOCCOCCNc3cccc4c3C(=O)N(C3CCC(=O)NC3=O)C4=O)c21 (configuration not stated)
Activity [7]: Active | Activity [8]: Active

CCn1c(-c2nonc2N)nc2c(C#CC(C)(C)O)ncc(OCCCNCCCC(=O)NCCOCCOCCOCCC(=O)N[C@H](C(=O)N3C[C@H](O)C[C@H]3C(=O)NCc3ccc(-c4scnc4C)cc3)C(C)(C)C)c21
Activity [9]: inactive | Activity [10]: inactive

CCn1c(-c2nonc2N)nc2c(C#CC(C)(C)O)ncc(OCCCNCCCC(=O)NCCOCCOCCC(=O)N[C@H](C(=O)N3C[C@H](O)C[C@H]3C(=O)NCc3ccc(-c4scnc4C)cc3)C(C)(C)C)c21
Activity [9]: inactive | Activity [10]: inactive

CCn1c(-c2nonc2N)nc2c(C#CC(C)(C)O)ncc(OCCCNCCCC(=O)NCCOCCOCCOCCOCCC(=O)N[C@H](C(=O)N3C[C@H](O)C[C@H]3C(=O)NCc3ccc(-c4scnc4C)cc3)C(C)(C)C)c21
Activity [9]: inactive | Activity [10]: inactive

C[C@@H]1C[C@@H](O)c2ncnc(N3CCN(C(=O)[C@H](CNCCC(=O)NCCCCCCCCNc4cccc5c4C(=O)N(C4CCC(=O)N(C)C4=O)C5=O)c4ccc(Cl)cc4)CC3)c21 (some centres not stated)
GI50 (BT-474): 3.3 µM

CC(C)NC[C@@H](C(=O)N1CCN(c2ncnc3c2[C@H](C)C[C@H]3O)CC1)c1ccc(Cl)cc1 [IPATASERTIB]
GI50 (MDA-MB-468 [3]): 3.7 µM | GI50 (PC-3): 7.6 µM

Cc1ncsc1-c1ccc(CNC(=O)[C@@H]2C[C@@H](O)CN2C(=O)[C@@H](NC(=O)CCCCNC(=O)CCNC[C@@H](C(=O)N2CCN(c3ncnc4c3[C@H](C)C[C@H]4O)CC2)c2ccc(Cl)cc2)C(C)(C)C)cc1
Activity [11]: Dose-dependent effect

CCn1c(-c2nonc2N)nc2c(C#CC(C)(C)O)ncc(OCCCNCCCC(=O)NCCOCC(=O)N[C@H](C(=O)N3C[C@H](O)C[C@H]3C(=O)NCc3ccc(-c4scnc4C)cc3)C(C)(C)C)c21
Activity [9]: inactive | Activity [10]: inactive

CCn1c(-c2nonc2N)nc2c(C#CC(C)(C)O)ncc(OCCCNCCCC(=O)NCCCCCCCCNc3cccc4c3C(=O)N(C3CCC(=O)NC3=O)C4=O)c21 (configuration not stated)
Activity [7]: Active | Activity [8]: Active | Activity [12]: inactive | Activity [13]: Active
